How the values were obtained:
[1] = test system: recombinant hpol κ; conditions: cited from earlier work
[2] = test system: hpol κ-deficient HAP-1 cells; assay: Alkaline comet assay; assay type: cell-based, human; conditions: 100 μM TMZ alone, 1 h
In short: (§1)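 100 000 HAP-1 cells per well, test compound 0.5 μM alone or with alkylating agent (100 μM), 1 h; DMSO control. Cells embedded in low-melting agarose (200–300 per well), lysed 1 h, alkaline unwinding (200 mM NaOH, 1 mM EDTA) 20 min RT, electrophoresis 21 V, 30 min, 4 °C, SYBR Gold stain. Read-out is % DNA in tail per cell; ≥20 cells per replicate, three biological replicates, mean ±SD.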

[3] = test system: hpol κ-proficient HAP-1 cells; assay: Clonogenic survival assay; assay type: cell-based, human; conditions: 250 μM TMZ alone, 1 h, 10 days culture
[4] = test system: hpol κ-deficient HAP-1 cells; assay: Clonogenic survival assay; assay type: cell-based, human; conditions: 250 μM TMZ alone
[5] = test system: hpol κ-proficient HAP-1 cells; assay: Alkaline comet assay; assay type: cell-based, human; conditions: 100 μM TMZ alone, 1 h
In short: as §1

Row | SMILES | IC50 [1] | DNA damage (% DNA in tail) over control [2] | colonies formed relative to untreated cells [3] | colonies formed relative to untreated cells [4] | DNA damage (% DNA in tail) over untreated cells [5]
1 | CC(C)c1ccc2c(c1)c(SC(C)(C)C)c(CC(C)(C)C(=O)O)n2Cc1ccc(Cl)cc1 [MK-886] | tens of micromolar |  |  |  | 
2 | Cn1nnc2c(C(N)=O)ncn2c1=O [TMZ, temozolomide, reference compound] |  | significantly greater amount of DNA damage over control | ~ 75% | less than 50% | approximately sevenfold
3 | CCOc1nc2cccc(C(=O)OC(C)OC(=O)OC3CCCCC3)c2n1Cc1ccc(-c2ccccc2-c2nn[nH]n2)cc1 (stereo not drawn) [candesartan, candesartan cilexetil] | tens of micromolar |  |  |  | 
